One data set has as its system Escherichia coli. The experiment in a line: Antibacterial activity against Escherichia coli ATCC 25922 by broth microdilution method. It is filed as functional. An outline of the steps:
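MIC read by broth microdilution, run in duplicate.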
In general terms: Dilution methods test growth across graded concentrations, often in twofold steps.

A short description of data set [1]: Growth inhibition of african green monkey Vero cells at highest concentration measured after 72 hrs by MTS assay relative to control. It is filed as cell-based. The note with it: chlorocebus sabaeus, read-out: GI. The method, boiled down:
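Vero cells in MTS viability assay; the value is the percentage growth inhibition at the highest compound concentration tested.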
(Formazan colour is commonly taken as a measure of viable cells.)

The subject of another data set is Candida albicans. The experiment in a line: Antifungal activity against Candida albicans ATCC 10231 by broth dilution method. It is filed as functional.
Another data set deals with Staphylococcus aureus. The experiment in a line: Antibacterial activity against Staphylococcus aureus ATCC 29213 by broth microdilution method. The class given is functional.
A short description of data set [2]: Induction of nitrite formation at 100 uM measured after 1 hr in presence of L-cysteine by Griess assay. The class given is functional. An outline of the steps:
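Compound at 100 µM incubated with 5 mM L-cysteine in 50 mM phosphate buffer pH 7.4/methanol (1:1), 1 h at 37 °C; aliquots taken and nitrite quantified by Griess reaction.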

A further data set deals with Vero. The experiment in a line: Cytotoxicity against african green monkey Vero cells assessed as reduction in cell viability measured after 72 hrs by MTS assay. It is filed as cell-based. The note with it: Chlorocebus sabaeus. An outline of the steps:
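Vero cells exposed to compounds, with viability read by MTS assay; IC50 derived from the viability data.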

Converted amounts (≈) assume the structure as drawn. The source made the active and inactive calls.

The term MIC denotes the smallest concentration in the dilution series that meets the test's criterion for growth inhibition. By IC50 is commonly meant the point on the concentration scale where inhibition reaches its midpoint. Consider `Cc1ccc(S(=O)(=O)N/N=C/c2no[n+]([O-])c2C)cc1`, for which the MIC against Escherichia coli was 0.36 µM (≈ 0.107 µg/mL); in the data set with Candida albicans, greater than 100 µM; in the data set with Staphylococcus aureus, greater than 100 µM. The inhibition at 72 h in data set [1] was 8.38%. For the same compound, the outcome in data set [2] was inactive. Further, the concentration for half-maximal inhibition (IC50) in the data set on Vero is greater than 100 µM.

For the compound GENTAMICIN, the MIC was less than 0.02 µM with Escherichia coli and 0.076 µM with Staphylococcus aureus.

Take `COc1ccc(S(=O)(=O)N/N=C/c2no[n+]([O-])c2C)cc1`: the MIC against Escherichia coli is 77.8 µM (≈ 24.3 µg/mL); in the data set with Candida albicans, greater than 100 µM; against Staphylococcus aureus, greater than 100 µM. The inhibition at 72 h in data set [1] turned out to be 0%. The result in data set [2] was inactive. Further, the IC50 in the data set on Vero was greater than 100 µM.

`C[C@@H]1[C@H](O)[C@@H](C)/C=C/C=C/C=C/C=C/C=C/C=C/C=C/[C@H](O[C@@H]2O[C@H](C)[C@@H](O)[C@H](N)[C@@H]2O)C[C@@H]2O[C@](O)(C[C@@H](O)C[C@@H](O)[C@H](O)CC[C@@H](O)C[C@@H](O)CC(=O)O[C@H]1C)C[C@H](O)[C@H]2C(=O)O` [AMPHOTERICIN B] returned a minimum inhibitory concentration (MIC) against Candida albicans of 0.027 µM (≈ 0.025 µg/mL).

With `Cc1c(/C=N/NS(=O)(=O)c2ccc([N+](=O)[O-])cc2)no[n+]1[O-]`, the MIC against Escherichia coli is greater than 300 µM; with Candida albicans, greater than 100 µM; against Staphylococcus aureus it was greater than 100 µM. In addition, in data set [1], the inhibition at 72 h came to 0%. In data set [2], the outcome was inactive. Besides, the half-maximal inhibitory concentration (IC50) in the data set on Vero was greater than 100 µM.

For the compound `Cc1c(/C=N/NS(=O)(=O)c2ccc(C(C)(C)C)cc2)no[n+]1[O-]`, the MIC was 287 µM (≈ 97.1 µg/mL) against Escherichia coli, greater than 100 µM in the data set with Candida albicans and greater than 100 µM against Staphylococcus aureus. In data set [1], the inhibition at 72 h came out at 74.8%. In addition, in data set [2], the outcome was inactive. Moreover, in the data set on Vero, the IC50 was greater than 100 µM.

As for `CO[C@H]1/C=C/O[C@@]2(C)Oc3c(C)c(O)c4c(O)c(c(/C=N/N5CCN(C)CC5)c(O)c4c3C2=O)NC(=O)/C(C)=C\C=C\[C@H](C)[C@H](O)[C@@H](C)[C@@H](O)[C@@H](C)[C@H](OC(C)=O)[C@@H]1C` [RIFAMPIN], in data set [1], the inhibition at 72 h stood at 44.8%. Further, the IC50 in the data set on Vero was greater than 100 µM.

`Cc1c(/C=N/NS(=O)(=O)c2ccccc2)no[n+]1[O-]`: the minimal inhibitory concentration (MIC) in the data set with Escherichia coli is 10.7 µM (≈ 3.03 µg/mL); in the data set with Candida albicans, greater than 100 µM; against Staphylococcus aureus, greater than 100 µM. The inhibition at 72 h in data set [1] came out at 63.4%. The result in data set [2] was inactive. Also, the IC50 with Vero is greater than 100 µM.

For `CC1(C)S[C@@H]2[C@H](NC(=O)[C@H](N)c3ccccc3)C(=O)N2[C@H]1C(=O)O` [AMPICILLIN], the MIC against Escherichia coli is 9.59 µM (≈ 3.35 µg/mL); in the data set with Staphylococcus aureus, 1.1 µM (≈ 0.384 µg/mL).

The values above are taken from ChEMBL document CHEMBL4425157, “New antibacterial agents: Hybrid bioisoster derivatives as potential E. coli FabH inhibitors” (Bioorg Med Chem Lett, 2016).
